# Test results from PubChem BioAssay.
# The source made the active and inactive calls.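 How the source made its calls, unless noted: active means NADPH fluorescence slope more negative than the mean of all samples by about 3 SD, 99.7% confidence; inactive means the rest.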
# Tests used:
# [1] = inhibitors of TNFa-induced NFkB p65 translocation, primary screen, imaging, HUVEC, MLSMR starter and 10KST1 sets (AID 438;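 active means inhibition above 20% together with a positive visual image hit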;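 further: compound added about 3h40 before a 20 min TNFalpha stimulation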;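 on inhibition: signal is the nuclear over cytoplasmic p65 intensity ratio per well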); conditions: HUVEC TNFa-induced p65 nuclear translocation; cell count: measured here: nuclei count (cytotoxicity indicator), at 2.08 µM; inhibition: at 2 µM, stronger effect = higher value, 0% TNFa-plus-vehicle, 100% no-TNFa wells
# [2] = endothelial E-selectin expression blockers – imaging, HUVEC, immunofluorescence, MLSMR starter and 10KST1 sets, primary screen (AID 487;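 active means visually confirmed hit in the image check and inhibition above 20%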;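 on inhibition: signal is fraction of cell area covered by stained E-selectin grains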;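 on nuclei count: 100% = median nuclei count of all wells on the same plate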); conditions: HUVEC TNFalpha-induced E-selectin immunofluorescence imaging, at 2 µM; inhibition: stronger effect = higher value; nuclei count: measured here: cell number, toxicity
# [3] = Primary imaging screen for DUSP6 inhibitors that restore phospho-Erk in transfected HeLa cells, chemical complementation (AID 609;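 active means compounds giving at least 50% inhibition in the cell-based MKP-3 phosphatase rescue imaging test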;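 on inhibition: phospho-Erk level distribution per well compared with pooled transfected vehicle control wells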); conditions: HeLa MKP-3 transfected, phospho-Erk imaging KS statistic, at 10 µM, cells stimulated with TPA for 15 min
# [4] = molecular target: Dual specificity protein phosphatase 6 (Homo sapiens) (UniProt Q16828); test: as above; conditions: HeLa MKP-3 transfected, phospho-Erk imaging KS statistic; at 10 µM; stronger effect = higher value; cells stimulated with TPA for 15 min
# Chain of Dual specificity protein phosphatase 6 (Homo sapiens) (Q16828 whole entry, looked up): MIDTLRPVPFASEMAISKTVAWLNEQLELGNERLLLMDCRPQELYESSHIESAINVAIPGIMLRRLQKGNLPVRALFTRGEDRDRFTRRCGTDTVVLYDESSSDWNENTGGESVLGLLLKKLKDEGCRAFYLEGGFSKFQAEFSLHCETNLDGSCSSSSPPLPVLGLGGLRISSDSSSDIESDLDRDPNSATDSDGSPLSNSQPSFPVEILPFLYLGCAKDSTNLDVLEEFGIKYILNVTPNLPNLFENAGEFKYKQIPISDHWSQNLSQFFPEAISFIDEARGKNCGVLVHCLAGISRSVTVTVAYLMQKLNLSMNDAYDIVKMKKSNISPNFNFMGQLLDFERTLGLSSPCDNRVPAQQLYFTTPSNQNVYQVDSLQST
# [5] = molecular target: Voltage-gated potassium channel subunit beta-2 (Rattus norvegicus) (UniProt P62483); test: inhibitors of rat Kvbeta2 reductase activity – biochemical, NADPH fluorescence, primary screen (AID 622;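 active means fluorescence slope higher than the sample average by over 3 SD, cut at about -0.22 in these data, passing the limit was not always enough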;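 further: slope of raw intensity against log time taken from 70 to 1610 s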); conditions: recombinant KvBeta, 4-cyanobenzaldehyde reduction, at 10 µM, stronger effect = higher value
# Chain of Voltage-gated potassium channel subunit beta-2 (Rattus norvegicus) (P62483 whole entry, looked up): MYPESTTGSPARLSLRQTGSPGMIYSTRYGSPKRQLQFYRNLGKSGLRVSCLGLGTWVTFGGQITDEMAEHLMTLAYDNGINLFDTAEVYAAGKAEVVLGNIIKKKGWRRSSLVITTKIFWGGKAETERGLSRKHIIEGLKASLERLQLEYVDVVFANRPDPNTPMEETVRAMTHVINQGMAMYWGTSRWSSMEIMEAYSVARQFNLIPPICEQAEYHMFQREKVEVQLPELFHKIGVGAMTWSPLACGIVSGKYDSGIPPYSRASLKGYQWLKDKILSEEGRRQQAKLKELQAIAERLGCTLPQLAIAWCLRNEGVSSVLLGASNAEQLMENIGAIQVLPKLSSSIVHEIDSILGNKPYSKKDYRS
# [6] = molecular target: Voltage-gated potassium channel subunit beta-2 (Rattus norvegicus) (UniProt P62483); test: enhancers of rat Kvbeta2 NADPH turnover – biochemical, NADPH fluorescence, primary screen (AID 623); conditions: Recombinant KvBeta, NADPH fluorescence decrease slope, 10 min; at 10 µM; stronger effect = lower value;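 further: fluorescence intensity change per second fitted from 20 to 320 s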
# [7] = molecular target: Alpha-2C adrenergic receptor (Homo sapiens) (UniProt P18825); test: compounds altering alpha2C-coupled GIRK flux – cell-based, HEK293 alpha2C/GIRK1/2, thallium flux, primary screen (AID 624;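 active means fluorescence slope after compound addition differing from the mean of all screened samples at 99.7% confidence, in either direction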;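 further: slope of fluorescence ratio to pre-addition baseline per second over 15 to 24 s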); conditions: thallium flux BTC fluorescence, at 10 µM, actives lie on both sides
# Chain of Alpha-2C adrenergic receptor (Homo sapiens) (P18825 whole entry, looked up): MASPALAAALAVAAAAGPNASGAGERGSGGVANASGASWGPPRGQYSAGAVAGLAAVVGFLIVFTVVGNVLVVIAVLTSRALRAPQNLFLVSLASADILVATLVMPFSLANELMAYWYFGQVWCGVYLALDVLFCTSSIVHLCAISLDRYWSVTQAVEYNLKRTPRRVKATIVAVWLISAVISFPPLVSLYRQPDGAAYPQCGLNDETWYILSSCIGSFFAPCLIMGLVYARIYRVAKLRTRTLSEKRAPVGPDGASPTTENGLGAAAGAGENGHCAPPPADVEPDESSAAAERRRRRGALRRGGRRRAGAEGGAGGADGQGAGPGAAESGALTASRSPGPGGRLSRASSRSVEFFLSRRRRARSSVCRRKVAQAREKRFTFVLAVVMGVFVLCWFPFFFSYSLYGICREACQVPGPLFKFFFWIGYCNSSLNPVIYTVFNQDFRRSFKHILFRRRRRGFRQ
# [8] = inhibitors of larval lipid processing in zebrafish, primary screen, whole organism, PED6 fluorescence, gall bladder and intestine (AID 686;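 active means a full or partial loss of lipid-probe fluorescence in the fish gall bladder, intestine or both, judged by eye; inactive means no fluorescence loss, or compound toxic to the fish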;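 further: larvae 5 to 7 days old with five fish per well; signal comes from phospholipase A2 cleavage of quenched PED6 carried via bile; overnight exposure to compound and PED6 before scoring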); conditions: Zebrafish larvae PED6 lipid processing, fluorescence scoring; screened at 20 µM (by protocol)
# Summary of the method: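 system = live zebrafish larvae aged 5-7 days, whole organism | probe or stimulus = ingested quenched lipid PED6 at 100 nM | doses = 20 µM single dose | timing = overnight exposure | detection = fluorescence microscopy with visual scoring of gall bladder and intestine | read-out = visual per-well fluorescence inhibition score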
# [9] = loss of swimming-algae plug formation – whole organism, Chlamydomonas reinhardtii, WT vs cilia-less mutant, absorbance, 96-well, primary screen (AID 463189;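 active means inhibition at or above 50% relative to wild type and mutant plate controls; inactive means inhibition below 50%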;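 further: 0% = wild type cc124 cells in DMSO and 100% = ciliumless bld1 mutant cells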); conditions: Chlamydomonas reinhardtii gravitaxis, OD600 absorbance, 2 days; at 10 µM; stronger effect = higher value
# [10] = measured here: cell density z-score
# [11] = measured here: nuclear c-Myc green intensity z-score
# [12] = measured here: nuclear pErk red intensity z-score, stronger effect = higher value
SMILES,cell count [1],inhibition [1],inhibition [2],nuclei count [2] [%],"z-score [3, 10]","z-score [3, 11]","z-score [3, 12]",inhibition [4],fluorescence slope [5],NADPH fluorescence slope [6],slope [7],outcome [8],inhibition [9]
CCOC(=O)c1c(C)n(C)c2ccc(OC)c(NC(=O)CN3CCN(Cc4ccccc4)CC3)c12,291,0.8% (inactive),-14% (inactive),93.5,-0.908,0.5,1.45,-6.59% (inactive),-0.431 (inactive),-0.000147 (inactive),0.00677 (inactive),inactive,-10.1% (inactive)
CCOC(=O)C1=C(C)NC(SCC(=O)Nc2nc(C)cs2)=C(C#N)C1c1cccs1 (centres undefined),540,-13.4% (inactive),-57.8% (inactive),106,1.78,-0.812,-0.565,-7.28% (inactive),-0.472 (inactive),6.5e-06 (inactive),0.006 (inactive),inactive,2.72% (inactive)
Cc1ccc2[nH]c3c(c2c1)CN(C(=O)CN1CCN(c2ccccn2)CC1)CC3,563,-9% (inactive),-69.3% (inactive),144,-1.22,-0.583,-0.448,4.72% (inactive),-0.453 (inactive),-0.000143 (inactive),0.00579 (inactive),inactive,10.4% (inactive)
COC(=O)c1ccc(Nc2cc(C)nc(-c3ccccc3O)n2)cc1,598,-2.7% (inactive),-66.3% (inactive),140,0.899,0.0889,-0.242,1.9e-07% (inactive),-0.106 (inactive),2.6e-07 (inactive),0.00449 (inactive),inactive,17.7% (inactive)
CCOc1ccc(Br)cc1CC(=O)O,280,-20.4% (inactive),-108% (inactive),90.5,-0.00622,-0.788,-0.945,14% (inactive),-0.486 (inactive),-0.000116 (inactive),0.00651 (inactive),inactive,-8.79% (inactive)
Cc1nc(SCC(N)=O)[nH]c(=O)c1Cc1ccc(OC(C)C)cc1,585,5.2% (inactive),22.1% (inactive),150,-0.515,0.503,0.0528,3.5% (inactive),-0.331 (inactive),2.9e-05 (inactive),0.00497 (inactive),inactive,-1.58% (inactive)
CCOC(=O)CC(=O)CSc1nc(N)c(C#N)c(-c2ccc(Cl)cc2)c1C#N,405,-9.9% (inactive),-43.1% (inactive),99.2,1.08,-0.959,-2.04,-6.48% (inactive),-0.318 (inactive),1.7e-05 (inactive),0.00603 (inactive),inactive,-7.76% (inactive)
CN1CCc2c(sc3c2C(=O)NC(c2ccco2)N3)C1 (centres undefined),554,-12% (inactive),-9.3% (inactive),170,-0.0126,-0.484,0.477,4.72% (inactive),-0.43 (inactive),-3.1e-06 (inactive),0.00594 (inactive),inactive,7.66% (inactive)
Cc1nc2sc3c(NCc4ccco4)ncnc3c2c2c1COC(C)(C)C2,595,-11% (inactive),-84.2% (inactive),181,-1.22,-0.424,1.05,-2.69% (inactive),-0.373 (inactive),-3e-05 (inactive),0.00585 (inactive),inactive,45.7% (inactive)
CCN(CC)CCN1C(=O)C(=O)/C(=C(/O)c2ccc(F)cc2)C1c1ccncc1 (centres undefined),519,-13.3% (inactive),-36.8% (inactive),110,0.315,0.605,-0.561,-11.5% (inactive),-0.542 (inactive),-1e-05 (inactive),0.00505 (inactive),inactive,-7.51% (inactive)
Cc1ccc(C2/C(=C(\O)c3cnn(-c4ccccc4)c3C)C(=O)C(=O)N2CCN(C)C)o1 (centres undefined),488,4.7% (inactive),-57.2% (inactive),108,-0.998,2.35,1.95,5.26% (inactive),-0.583 (inactive),-3.5e-05 (inactive),0.00573 (inactive),inactive,-22.8% (inactive)
CN(C)c1nc2n(c(=S)n1)CCS2,604,-3.2% (inactive),-204% (inactive),109,-0.355,-0.0746,0.173,16.1% (inactive),-0.409 (inactive),-2e-05 (inactive),0.00562 (inactive),inactive,-16.2% (inactive)
CN1C(=O)C2(N=c3ccccc3=N2)c2ccccc21,527,-4.5% (inactive),-152% (inactive),209,-0.677,0.303,0.421,7.73% (inactive),-0.482 (inactive),-4.4e-05 (inactive),0.00491 (inactive),inactive,9.55% (inactive)
